The nature of data set [1]: Tmax in C57BL/6 mouse at 10 mg/kg by LC/MS analysis. Particulars: in vivo. Format: ADME, organism-based. An outline of the steps: (§1)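 C57BL/6 mice were dosed individually at 10 mg/kg, and blood was sampled at set time points. Plasma was diluted with 4 volumes of DMSO/ACN (1:1) containing 0.1% TFA and centrifuged. The supernatant was quantified by triple-quadrupole LC/MS against a methylated NM4A internal standard.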

Data set [2] concerns Mus musculus. Description: Toxicity in DIO C57BL/6 mouse assessed as gastric emptying at 2.6 mg/kg, sc administered once a week for 21 days. Format: organism-based, Stomach. Particulars: in vivo, 504 h.
Data set [3] relates to Mus musculus. Description: Toxicity in DIO C57BL/6 mouse assessed as white blood cells level at 2.6 mg/kg, sc administered once a week for 21 days by hematology analyzer (reference value: 7.35 +/- 1.21 x 10^6/ml). Format: organism-based. As to conditions: in vivo, 504 h.
Data set [4] concerns Mus musculus. As to the kind of experiment: Toxicity in DIO C57BL/6 mouse assessed as neutrophils level at 2.6 mg/kg, sc administered once a week for 21 days by hematology analyzer (reference value: 1.3 +/- 0.21 x 10^6/ml). Format: organism-based. As to conditions: in vivo, 504 h.
Data set [5] concerns Mus musculus. As to the kind of experiment: Toxicity in DIO C57BL/6 mouse assessed as lymphocytes level at 2.6 mg/kg, sc administered once a week for 21 days by hematology analyzer (reference value: 4.82 +/- 0.68 x 10^6/ml). Format: organism-based. As to conditions: in vivo, 504 h.
Data set [6] deals with Mus musculus. Description: Toxicity in DIO C57BL/6 mouse assessed as monocytes level at 2.6 mg/kg, sc administered once a week for 21 days by hematology analyzer (reference value: 1.07 +/- 0.31 x 10^5/ml). Format: organism-based. Particulars: in vivo, 504 h.
Data set [7] concerns Mus musculus. Description: Toxicity in DIO C57BL/6 mouse assessed as red blood cells level at 2.6 mg/kg, sc administered once a week for 21 days by hematology analyzer (reference value: 9.17 +/- 0.17 x 10^9/ml). Format: organism-based. As to conditions: in vivo, 504 h.
Data set [8] has as its system Mus musculus. As to the kind of experiment: Toxicity in DIO C57BL/6 mouse assessed as platelets level at 2.6 mg/kg, sc administered once a week for 21 days by hematology analyzer (reference value: 5.97 +/- 0.32 x 10^8/ml). Format: organism-based. Particulars: in vivo, 504 h.
For data set [9], the system named is Mus musculus. Description: Drug level in C57BL/6 mouse at 10 mg/kg measured at 12 hrs by LC/MS analysis. Format: ADME, organism-based. As to conditions: in vivo. An outline of the steps: as §1

Molecules are shown by their SMILES.

For the compound `CCCCCCCCCCCCCCCCN(CCCCCCCCCCCCCCCC)CCCCCC(=O)NC(C)(C)C(=O)N[C@@H](Cc1ccccc1)C(=O)N[C@@H](CC(C)C)C(=O)N[C@@H](Cc1ccccc1)C(=O)N[C@@H](CCCNC(=N)N)C(=O)N1CCC[C@H]1C(=O)N[C@@H](CCCNC(=N)N)C(=O)N[C@@H](CC(N)=O)C(N)=O`, the Tmax in [1] worked out at 9.8 h. The Activity result was “Non-toxic” in the data set on Mus musculus [2]; 5.73 ×10⁶ /ml with Mus musculus [3]; 1.02 ×10⁶ /ml in the data set with Mus musculus [4]; 4.56 ×10⁶ /ml in the data set with Mus musculus [5]; 1.46 ×10⁵ /ml in the data set with Mus musculus [6]; 9.49 ×10⁹ /ml in the data set on Mus musculus [7]. Moreover, the Activity in the data set with Mus musculus [8] is reported as 6.95 ×10⁸ /ml. This compound yielded a Drug uptake in the data set with Mus musculus [9] of 768 fmol/µL.

Usually Tmax stands for the time at which the peak concentration occurs.

The values above are taken from ChEMBL document CHEMBL3758116, “Small lipidated anti-obesity compounds derived from neuromedin U” (Eur J Med Chem, 2015).
